The RNAGym collection of RNA variant scans (doi:10.1126/science.aae0568)
This sample holds only a part of the variants without activity.

B1: tRNA (parent)
chain: GUUCCGUUGGCGUAAUGGUAACGCGUCUCCCUCCUAAGGAGAAGACUGCGGGUUCGAGUCCCGUACGGAACG

Variants of: B1
Test: yeast fitness relative to wild type (ratio to wild type); higher = fitter; tRNA-Arg(CCU), competitive growth, 37 C, YPD
Procedure, shortened: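 A pool of Saccharomyces cerevisiae strains, each with a tRNA-Arg(CCU) gene variant at the native genomic locus, was competed in YPD at 37°C for 24 hours across six parallel replicates. The variants had been chemically synthesised at a 3% per-site mutation rate over 69 sites, and gene amplicons before and after competition were read by 100-nucleotide paired-end sequencing. Darwinian fitness relative to wild type rested on changes in genotype frequencies. Genotypes required ≥ 100 starting reads, and estimates < 0.5 were set to 0.5.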

Row | Variant | yeast fitness
1 | U2C A15G A69C | 0.691
2 | U2C C5A A65U | 0.668
3 | U2C A15U C46A | ≤ 0.5
4 | U2C A15U A37G | ≤ 0.5
5 | U2A G12A A20G U26C C31G C33U A42U | ≤ 0.5
6 | U2C C11G C27U C46G | 0.606
7 | U2A U16C G68A | ≤ 0.5
8 | U2A U3C U26C U35A C62A | ≤ 0.5
9 | U2C A45C C46U G68C | ≤ 0.5
10 | U2C A14C A15G U16A | ≤ 0.5
11 | U2C A42C U54A G67C A69U | ≤ 0.5
12 | U2C A20U C34G A42G A43U A65G | ≤ 0.5
13 | U2A U13A C29U U35A C60U | ≤ 0.5
14 | U2C A20U A69C | 0.636
15 | U2C A40G A43U A45C A57G A65C | 0.52
16 | U2C C4U G48A | 0.538
17 | U2C A40G U59C | 0.587
18 | U2A U16C C30A C61G | ≤ 0.5
19 | U2C A14G G18A U32A C66G | ≤ 0.5
20 | U2A U59C | 0.995
21 | U2A G18A G44C | ≤ 0.5

Row | Variant | yeast fitness
22 | U2C A21U U35A G41C U47A G67C | ≤ 0.5
23 | U2A U35A A45C | ≤ 0.5
24 | U2C A14G C46U | 0.669
25 | U2A U16A G56C A57G C62U | ≤ 0.5
26 | U2C A20G C27G A37C G38C A43G A69U | ≤ 0.5
27 | U2A G58A | 0.838
28 | U2C C5G C46U G58A | 0.611
29 | U2A G44C C46A G56C | ≤ 0.5
30 | U2C A14C A40C | ≤ 0.5
31 | U2C A14C A40G | 0.775
32 | U2C C11U A37U U53A | ≤ 0.5
33 | U2C A15G G44A G50C A70G | ≤ 0.5
34 | U2A U8A G9A U13A C24A A45C | ≤ 0.5
35 | U2C C5A C46U | 0.591
36 | U2C A43G C49A A57U | ≤ 0.5
37 | U2A G12A | 0.886
38 | U2A U64A A70U | 1.06
39 | U2C A37U G48A C61U | ≤ 0.5
40 | U2C C5A C30G | ≤ 0.5
41 | U2C A14G A42C | 0.575
42 | U2A G18A C22A C24G A43G C49G | 0.634

Row | Variant | yeast fitness
43 | U2C C4A C27G C34G G51A | 0.514
44 | U2C A20G C27G A37C G38C A43G C55A | ≤ 0.5
45 | U2A U3G G18A A20C C49U C55U | ≤ 0.5
46 | U2C A65U G67A | 0.698
47 | U2A U13G A14G U28A A36U A45U A57G | ≤ 0.5
48 | U2A U19A A20C U26A | 0.578
49 | U2A G23A C29G A40C C55G | ≤ 0.5
50 | U2C A14G C29A C46G | ≤ 0.5
51 | U2A U7A U32A | ≤ 0.5
52 | U2A U16G G41C | 0.649
53 | U2C A20U A40U C62A C66A | ≤ 0.5
54 | U2C C4G C22U C30A | ≤ 0.5
55 | U2A U8A C29G C60U C62A | ≤ 0.5
56 | U2A U47C C66U | 0.683
57 | U2C A42C C66U | 0.574
58 | U2A G17C C46G C66A A70C | 0.605
59 | U2C A15G | 0.91
60 | U2A G23A C29G G58C C60U C66G | ≤ 0.5
61 | U2C C5U C27G U28A A43U | ≤ 0.5
62 | U2C C5G C30G G44A | ≤ 0.5
63 | U2A G9C U16G C24U G68C | ≤ 0.5

Row | Variant | yeast fitness
64 | U2A G18A C30G U35C | ≤ 0.5
65 | U2A U28C G41C U54A | 0.56
66 | U2A U7A C27U C46G | ≤ 0.5
67 | U2C A21G C33G A69C | 0.57
68 | U2C A45C C49U | 0.698
69 | U2C A20G | 0.98
70 | U2C A20C | 0.98
71 | U2A G9U A20G | ≤ 0.5
72 | U2A G39A A69G | 0.599
73 | U2C A21U A40C G56C | 0.66
74 | U2C C5G G9A A15U A69U | ≤ 0.5
75 | U2A G38C A69U | ≤ 0.5
76 | U2A U47G G50C | ≤ 0.5
77 | U2C A37U A43U | 0.568
78 | U2C C11G C24A | 0.665
79 | U2A G25C A36U | ≤ 0.5
80 | U2C C5U C11G U19A C30U G58A | ≤ 0.5
81 | U2C A43C A45C G51C | ≤ 0.5
82 | U2C A70U | 1.06
83 | U2A G9C A14C C34U A65U | ≤ 0.5
84 | U2A G68U | 0.773
